Data published in the EternaBench riboswitch data.

Tested on: MS2 coat protein
Test: apparent Kd, MS2 coat protein; higher = weaker binding; RNA-MaP array
Method in brief: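 Apparent Kd was taken as the median of binding curves fitted cluster by cluster. The designed RNAs were made by transcription of sequenced DNA templates on an Illumina sequencing chip and exposed to fluorescently labeled MS2 coat protein (1.5 nM to 3 μM) at room temperature, with or without input ligand, for 0.8–1.5 h at the lowest and 10–20 min at the highest concentrations. Any design measured on fewer than 10 clusters was left out.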

[1] = designed as: ON switch for flavin mononucleotide, no ligand
[2] = ligand present: flavin mononucleotide, designed as: ON switch for flavin mononucleotide
[3] = designed as: OFF switch for flavin mononucleotide, no ligand
[4] = ligand present: flavin mononucleotide, designed as: OFF switch for flavin mononucleotide
[5] = designed as: ON switch for tryptophan, no ligand
[6] = ligand present: tryptophan, designed as: ON switch for tryptophan

Sequence	apparent Kd [1]	apparent Kd [2]	apparent Kd [3]	apparent Kd [4]	other results
UAUAGGACUUAAGGAUAUGGCACCGGUGUCCCGCCAGAAGGUAAGGACCACACAUGAGGAUCACCCAUGUUCUCGAGAAUGGGA	145 nM	112 nM			
UCAAGCGAAGGAUAUACAUGAGGAUCACCCAUGUUGGCUAGAAUGAAAGACGGAUUAUGUAGAAGGUCGUGUGC			20.3 nM	17.6 nM	
UCAGCUAGACAGGAUAUAGAGAAUCAAGAACAGCUAGAAGGGUCAACAUGAGGAUCACCCAUGUGGUGGUACUG			477 nM	445 nM	
UCAUACAUGAGGAUCACCCAUGUUCGUGGGCGAGGACCGGUACGGCCGCCACUCGUACUAACGGUUUCUUAAACUUCCUUUCGAG					apparent Kd [5]: 25.6 nM; apparent Kd [6]: 17.2 nM
UCAUUUUUCACGGCCGCCACUUCAAGGUCCUGAGGCUGGGCAACACAUGAGGAUCACCCAUGUCGAAGGACCGGGUGAAGCUACC					apparent Kd [5]: 114 nM; apparent Kd [6]: 183 nM
UCCCGACAUGAGGAUCACCCAUGUCCAUUGUCGGUCGAGAGUAAGGAUAUAGAUAAUCAGGAGAACUAGAAGGUACUGUUAGCG			530 nM	164 nM	
UCCCUGCAAGGAUAUACAUGAGGAUCACCCAUGUUUACACACGAAAAUUUGGAGAUAGGUAGAAGGUGCAUUUU			12.6 nM	11.8 nM	
UCGCGCUAAGGAUAUACUAUAAGCCACAUGAGGAUCACCCAUGUUAUAUACAUGUCCUCGGUAGAAGGUAGCCGGA			48.6 nM	50.2 nM	
UCGUCGCUUCAGAAGGACAGACAAUCGUGCACUGUAGGAUAUGAGACGCGACAUGAGGAUCACCCAUGUGAACGGUUCGUAUAA			25.1 nM	53 nM	
UCUGCGUCAGUCAGGAUAUGUUGCCAAAUUAUGGCACAGAAGGGACAUGAGGAUCACCCAUGUAGCGUCUCCGU			10.2 nM	10.4 nM	
UGAACGUCAAGGCAGGAUAUUCUCAAGACAACAUGAGGAUCACCCAUGUUACAACGAUAAAUGAUGAAGAAGGGCCAGGGAUCAUA	11.8 nM	6.33 nM			
UGAAUGCACCAGAAGGCUGGAAGAGUAUUUAACAGAGGAUAUGGAACAUAAAGAUCACAUGAGGAUCACCCAUGUACACAUAAC	34.5 nM	11.1 nM			
UGCCCUACAUGAGGAUCACCCAUGUACAUAACAUGAGUGCGCAGAAGGUAUGCGUUGAAGAGCCAUAAGGAUAUGCAAACCGUC	114 nM	71.1 nM			
UGGAACAGUGUAAGGAUAUGGUACAAAAUAAACUCCCAGAAGGUACAUGAGGAUCACCCAUGUUAAUAAGACAA			13.7 nM	13.6 nM	
UGGUAUGAAGGAUAUGACUAAGUUCACAUGAGGAUCACCCAUGUAACGUCCUCGACAUGUUCAGAAGGUCAGGCGA			11.7 nM	11.4 nM	
UGUAUAGCCACUCAGGAUAUAGUUCAUCACACAUGAGGAUCACCCAUGUUACCAAUAUCAUCUGACUAGAAGGGAGAGACUUGCGU	13.4 nM	9.17 nM			
UGUUGCAGCCACAUGAGGAUCACCCAUGUGCUCAGGAUCGUUGAGGAUAUCGAGGUAGGGUCAGCCGAGAAGGCAAGGGUCGCG	10.5 nM	8.64 nM			
UGUUUACAUGAGGAUCACCCAUGUGUUAUCGUAUUAGGAUAUGCAUGACGAUGAUUUUCGGCAGAAGGAAUGCGCA	439 nM	101 nM			
UUGAGACAACACCCAACAUGAGGAUCACCCAUGUCACCGAGAGAGGAUAUGCACGAGUAGGUCCAGCAGAAGGCUCUAUGUCAA	115 nM	15.9 nM			
UUGCAAGUAGGAUAUAGUAGCGAAUACAUGAGGAUCACCCAUGUAGCCAGUGUAUUGCUUCUAGAAGGACUUCUCC			29.3 nM	34.9 nM	
UUGUGGUAGGCGCAUACUCAUUUAUACAAGCGAGGACCGGUACGGCCGCCACUCGGAAUAAAACAUGAGGAUCACCCAUGUACCG					apparent Kd (designed as: OFF switch for tryptophan, no ligand): 13.7 nM; apparent Kd (ligand present: tryptophan, designed as: OFF switch for tryptophan): 19.1 nM
UUUACAUGAGGAUCACCCAUGUUCCCUUGUGACACGUUUUUCAGAAGGACAGGCAUAAUUUGGAUGUAGGAUAUGAAUUAGUGC			24.9 nM	21.9 nM	
UUUUACAUGAGGAUCACCCAUGUGCGGCGCCGAGGACCGGUACGGCCGCCACUCGCAUGGGCAUGCCGCGAUAUCAUUCCUGAAC					apparent Kd [5]: 96.2 nM; apparent Kd [6]: 103 nM
